# Source: PubChem BioAssay (SRMLSC)
# Yeast life ext – compounds extending yeast replicative lifespan, primary screen, S. cerevisiae, OD615 | hit rate 0.68% among 130,000 | S. cerevisiae growth with nicotinamide; deaD strain in restrictive glucose medium | inhibition of the nicotinamide effect, % at 10 µM | AID 775, 2007;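 active means inhibition above a set limit, placed 3 SD over the median of all compounds, cut at about 26% in these data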;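 further: 0% = nicotinamide-treated wells and 100% = cells grown without nicotinamide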
#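 Test system – modified budding yeast, DeaD strain · Compound – single dose 10 µM compound, 0.25% DMSO · Times – culture preincubation 4 h, compound exposure 48 h, both 30 °C · Detection – optical density (absorbance) at 615 nm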
# Yeast growth inh – growth inhibitors of yeast BB579 in restrictive medium, primary screen, yeast lifespan-shortening project, S. cerevisiae; OD615, 48 h; inhibition, % at 10 µM; hit rate 0.51% among 140,000;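 active means inhibition above a set limit, 3 SD over the mean compound inhibition, cut at about 44% in these data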
#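 Assay system – yeast BB579 (DeaD) · Dosing – single compound dose of 10 µM, 0.25% DMSO final · Detection – OD615 turbidity measurement · Buffer or medium – CSMM-D restrictive synthetic medium containing dextrose (glucose) · Benchmarks – positive control amphotericin B 10 µg/mL · Incubation – 48 h exposure, 30 °C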
# PostGolgi yeast – phenotypic screen on post-Golgi transport, primary screen; post-Golgi transport phenotypic cell assay; hit rate 0.9% among 98,000; inhibition, % at 10 µM;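 further: yeast cells grown in 1536-well plates; yeast grown about 18 h at 30C before absorbance read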
# PostGolgi ctrl – growth inhibition of yeast control strain, primary screen, counter-screen for post-Golgi transport modulator project; efflux-deficient yeast background strain, growth absorbance A615, 16 h; inhibition, % at 10 µM; hit rate 5% among 98,000; AID 738, 2007
# Starred values were filed as active, the others as inactive; / = no result shown. This is one part of a sample in which hits are shown more often than they occur. Unless noted, no stated cut-off is given here; in the data, active means inhibition above about 30%; inactive means the rest.
SMILES,Yeast life ext,Yeast growth inh,PostGolgi yeast,PostGolgi ctrl
CCNC(=S)N/N=C(\C)c1ccc(N2CCOCC2)cc1,1,-10,/,/
CCOC(=O)c1cc(-c2ccc(OC(F)F)cc2)nc2c1c(=O)[nH]c(=O)n2C,4,6,/,/
COc1cc(NC(C)CCCN)c2ncccc2c1Oc1ccccc1 (centres undefined),-3,2,/,/
CCOC(=S)SCC(=O)N1CCc2ccccc2C1C1C(=O)CCCC1=O (centres undefined),10,-5,/,/
Cc1ccc(NC(=O)C(=O)NCc2ccc(/C=C(/C#N)C(=O)NCc3cccnc3)o2)cc1C,12,-35,/,/
COC(=O)c1[nH]c2ccc(Br)cc2c1NC(=O)CN1CCCc2ccccc21,-9,-42,0,69*
COc1ccc(CNS(=O)(=O)c2ccc(C3CNC(=O)C3)cc2)cc1 (centres undefined),-2,-3,-2,26
Cc1cc(C)c2nc(SCC(=O)NCCN3C(=O)CSC3=O)cc(C)c2c1,-2,-27,/,/
c1ccc2[nH]c3cc4ncnc4cc3nc2c1,-5,-26,/,/
CNC(=S)N/N=C(\C)c1ccc(N2CCOCC2)cc1,-6,70*,/,/
O=C(NCc1ccc2c(c1)OCO2)c1ccc(-n2cnnn2)cc1,-22,-6,41*,1
COc1cc(-c2nc3ccc4ccccc4c3c3c2CCC3)ccc1O,-9,85*,/,/
O=C(CN1CCCN(S(=O)(=O)c2ccc(Br)s2)CC1)Nc1ccc(Cl)cc1,3,-79,14,65*
C(=C\c1ccccc1)/CSc1nnc(-c2cccnc2)o1,-13,-34,-9,33*
Cc1ccc(S(=O)(=O)N2CCCC2)cc1S(=O)(=O)N1CCCC1,-12,0,-3,18
N#C/C(=N\Nc1ccc(Cl)cc1)C(=O)c1ccccc1,-6,-17,7,79*
CCc1nc2c(cnn2-c2ccc(Cl)cc2)c(=O)n1-c1ccc(OC)cc1,-5,-26,4,49*
CC(C)c1ccc(OCc2nc(-c3ccccn3)no2)c(Br)c1,-9,-63,2,38*
c1ccc(-c2oc3ncnc(NCCCn4ccnc4)c3c2-c2ccccc2)cc1,-8,-29,3,66*
COc1cc(/C=C(\NC(C)=O)C(=O)Nc2cccc(O)c2)ccc1OC(C)=O,-1,-16,/,/
C=CCOc1ccc2nnc(C)n2n1,1,3,/,/
C/C(=N\NC(=O)C1(C)CC1(Br)Br)c1ccc(NC(=O)C2CCC2)cc1 (centres undefined),-1,-30,/,/
CCOC(=O)C1=C(c2ccccc2)O/C(=C(/C#N)C(F)(F)F)S1,9,-41,3,39*
CCOc1ccccc1CNC(=O)C1CCN(C(=O)c2sccc2-n2cccc2)CC1,-12,-59,-1,3
CCOc1ccc(NC(=O)CN2CCN(CC(=O)Nc3cccc(F)c3)CC2)cc1,-15,-39,-9,1
SMILES,Yeast life ext,Yeast growth inh,PostGolgi yeast,PostGolgi ctrl
COc1ccccc1S(=O)(=O)Cc1ccc(C(=O)N2CCN(c3ccccc3)CC2)o1,-12,-60,-4,7
NC(N)=N/N=C/c1ccc(OCc2ccccc2)cc1,-29,-13,3,8
O=C(O)CCCCCN1C(=O)/C(=C/c2ccncc2)SC1=S,40*,-29,/,/
O=C(O)Cc1ccc(N=Cc2c(O)ccc3ccccc23)cc1,57*,-30,/,/
O=C(NCc1ccccn1)c1cccc(NS(=O)(=O)c2ccccc2F)c1,4,-4,/,/
CCCCSc1nnc(-c2ccccc2)c2ccccc12,-4,-32,/,/
CCOC(=O)C1=C(CC)Nc2ccccc2N=C1NC(=O)Cn1cnc2ccccc2c1=O,-1,-53,-1,5
CCOc1cc(/C=C2\C(=O)N(c3nc(-c4ccc(Br)cc4)cs3)N=C2c2ccccc2)ccc1O,-3,-34,1,31*
O=C(CCc1ccc(S(=O)(=O)N2CCOCC2)cc1)Nc1cc(Cl)ccc1N1CCOCC1,-11,-25,1,34*
COc1ccc(N(C(=O)c2ccco2)S(=O)(=O)c2cc(Cl)c(Cl)cc2Cl)cc1,0,-75,-1,31*
CN(C)c1nc(SCc2ccccc2Cl)nc2c1CCCC2,-23,-14,59*,36*
COC(=O)C1CC(O)CN1C(=O)c1ccco1 (centres undefined),-8,-53,-1,34*
COC(=O)C1=C(C)NC(=O)/C1=C\c1cc(C)n(-c2ccccc2C)c1C,-8,-74,10,32*
O=C(NC(=S)NNC(=O)c1cccs1)c1ccco1,29*,-16,-16,-2
Cc1cccc(Cc2c(C)nc3c(C(=O)NCc4ccco4)cnn3c2C)c1,-16,-2,3,33*
Cc1ccc(NC(=O)CS(=O)CC(=O)NC(C)CCc2ccco2)cc1Cl (centres undefined),-3,-47,8,47*
Cn1c(=O)c2c(nc(NCc3ccccc3)n2Cc2ccc(F)cc2)n(C)c1=O,-6,-29,-2,39*
O=c1cc2c(nn1Cc1ccccc1Cl)-c1ccccc1CC2,-7,-77,14,43*
NNC1=N[C@H]2CS(=O)(=O)C[C@H]2S1,2,-21,/,/
CC(C)c1ccc(/C=N/NC(=O)c2c(Cl)cnn2C)cc1,-6,-13,/,/
O=C1CN(C(=O)c2ccc(Br)o2)C(c2ccc(F)cc2)c2cc(Cl)ccc2N1 (centres undefined),7,-40,0,31*
CC(C)Cn1cnc2c(c(-c3ccccc3)c(-c3ccccc3)n2Cc2ccco2)c1=N,28*,-39,83*,62*
CCOC(=O)Cc1csc(NS(=O)(=O)c2ccc(F)cc2)n1,-9,-57,-5,6
Cc1sc2nc(SCC(=O)NCCOCCO)n(C)c(=O)c2c1C,-4,-26,3,1
Cc1nn(-c2ccccc2)c2c1C(c1ccc(O)c(O)c1)N1C(=N2)C(Nc2ccccc2)=Nc2ccccc21 (centres undefined),-6,-39,-5,51*
SMILES,Yeast life ext,Yeast growth inh,PostGolgi yeast,PostGolgi ctrl
CC1(C)CC(NC(=O)CCC2CCCC2)CC(C)(C)N1,-14,-75,-8,40*
CC(=O)N/C(=C/c1ccc2c(c1)OCO2)C(=O)NCCO,1,-13,/,/
O=C1c2ccccc2C(=O)C1c1nccc2ccccc12,-12,16,4,61*
COc1ccc(CCC(=O)NCCCNC(=O)CCc2ccc(OC)cc2)cc1,0,2,/,/
CCCCCCN1N=C(C)C(C(=O)c2ccc(Cl)cc2)C1=O (centres undefined),-5,87*,0,2
Cc1c(Cl)cccc1NC(=O)CCC(=O)NNC(=O)c1ccccc1,4,-13,/,/
Cc1[nH]n(-c2ncc(-c3ccccc3)s2)c(=O)c1C(c1ccc(Br)cc1)C(C#N)C#N (centres undefined),19,2,/,/
CCOc1ccc(-n2c(C)nc3c(cnn3-c3ccc(Cl)cc3)c2=O)cc1,1,-89,10,14
O=S(=O)(c1cccc(-c2nc3ccccc3s2)c1)N1CCOCC1,-7,-17,2,30*
